This assay deals with Sphingosine 1-phosphate receptor 3 (Homo sapiens) (UniProt Q99500). Briefly: human S1P3 receptor agonists, primary screen, cell-based, primary and confirmation, NFAT-BLA reporter (AID 373). The essentials: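 material = human S1P3 NFAT-BLA reporter CHO cells | schedule = 4 h compound at 37 °C, 2 h substrate at RT | measured by = fluorescent BLA substrate, ex 405 nm, em 460/535 nm ratio | controls = 1 µM S1P reference | replication = primary once, confirmation triplicate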

Where [1] appears, read: S1P3 NFAT-BLA reporter cells, agonism, FRET ratio, at 4.5 µM, stronger effect = higher value, relative to 1 µM S1P, basal subtracted.

The text below walks through data of PubChem BioAssay AID373 (The Scripps Research Institute Molecular Screening Center, 2006).

Out of some 60,000 compounds screened, about 60 (0.1%) were called active.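 Rule for the calls: active = activation above the screen-wide mean plus 3 SD (cut at about 4.5% in these data, passing the limit was not always enough); inactive = the rest, inconclusive results apart.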 The list comes from a sample in which actives are over-represented; it also holds similar structures and randomly drawn compounds.

Chain of Sphingosine 1-phosphate receptor 3 (Homo sapiens) (Q99500 whole entry, looked up): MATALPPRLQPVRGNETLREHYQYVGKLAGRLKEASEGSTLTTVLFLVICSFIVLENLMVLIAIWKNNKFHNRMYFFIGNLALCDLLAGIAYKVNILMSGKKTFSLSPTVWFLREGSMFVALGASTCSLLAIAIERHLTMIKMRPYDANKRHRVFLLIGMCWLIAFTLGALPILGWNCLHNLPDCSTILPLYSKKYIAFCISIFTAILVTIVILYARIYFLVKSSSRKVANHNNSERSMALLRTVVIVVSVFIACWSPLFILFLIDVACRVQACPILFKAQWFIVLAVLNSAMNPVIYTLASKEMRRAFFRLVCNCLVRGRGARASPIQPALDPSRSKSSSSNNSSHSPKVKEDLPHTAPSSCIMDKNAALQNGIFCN

Take `O=C(CSc1nnc(-c2ccco2)n1-c1ccccc1)NCCc1ccccc1`: the activation under setting [1] is 0% (inactive).

Consider `COc1ccc(C(=O)c2oc3ccc(Br)cc3c2NC(C)=O)cc1`, for which the activation under setting [1] is -0.9% (inactive).

Turning to `Cc1cc(C)c(NC(=O)CS(=O)CC(=O)Nc2cccnc2)c(C)c1` (stereo not given), the activation under setting [1] is 0.3% (inactive).

On to `COc1ccc(-n2nnc3c(=O)n(CC(=O)N4CCC(Cc5ccccc5)CC4)cnc32)cc1`, for which the activation under setting [1] is -0.4% (inactive).

For `Cc1ccc(C(=O)N(CN2CCCC2=O)c2ccc(F)cc2)cc1`, the activation under setting [1] was -1.3% (inactive).

As for `CC1CC(C)CN(CC(=O)Nc2ccc(S(N)(=O)=O)cc2)C1` (stereo not given), under setting [1], the activation is -0.9% (inactive).

As for `CN(C)c1nc2n(c(=O)n1)CCO2`, the activation under setting [1] is 0.6% (inactive).

Consider `c1ccc2c(c1)OCC(c1nn3cnnc3s1)O2` (stereo not given), for which, under setting [1], the activation is -0.3% (inactive).

Turning to `Cc1ccc(C(c2sc3nc(C)nn3c2O)N2CCN(c3ccc(F)cc3)CC2)cc1` (stereo not given), the activation under setting [1] is 0.6% (inactive).

`CC(C)(C)Oc1ncc(Br)c(OC(C)(C)C)n1`: the activation under setting [1] is -0.4% (inactive).

On to `N#Cc1c(N)n(CCOC(=O)c2ccc(Cl)cc2)c2nc3ccccc3nc12`, for which the activation under setting [1] was 2.5% (inactive).

As for `COc1ccc(C(C)=O)cc1COC(=O)Cn1cnc2ccccc2c1=O`, the activation under setting [1] is 0.7% (inactive).

As for `Cc1cc(C(F)(F)F)nn1CC(=O)N1CCCC1`, the activation under setting [1] is -0.4% (inactive).

With `CCCc1[nH]nc2c1C(c1ccc(OC)c(Cn3nc(C)c(Br)c3C)c1)C(C#N)=C(N)O2` (stereo not given), the activation under setting [1] is -0.7% (inactive).

`O=C(CN1CCOc2ccccc21)N1CCC(Cc2ccccc2)CC1`: under setting [1], the activation is -0.9% (inactive).

In the case of `Cc1cc(=O)[nH]c(SCC(N)=O)c1C#N`, the activation under setting [1] is -1% (inactive).

On to `CCc1nc2ccccc2n(CCOCCOCCn2c(=O)c(CC)nc3ccccc32)c1=O`, for which the activation under setting [1] is 1.3% (inactive).

In the case of `O=C(CC1OC(=O)c2ccccc21)NC1CCCCC1` (stereo not given), the activation under setting [1] was -0.8% (inactive).

With `O=C(O)CCN1C(=O)CC2(CCCCC2)C1=O`, the activation under setting [1] is -0.4% (inactive).

`CCn1cc(NC(=O)Nc2ccc(OC)c(OC)c2)c(C(N)=O)n1`: under setting [1], the activation was -0.9% (inactive).

Take `C=CCn1c(=O)c2ccccc2n2c(SCC(=O)N3CCCc4ccccc43)nnc12`: the activation under setting [1] is -2.3% (inactive).

Turning to `OC(COc1ccc2ccccc2c1)CN1CCOCC1` (stereo not given), the activation under setting [1] is 0.6% (inactive).

On to `Cc1ccc2nc(-c3ccccc3)cc(C(=O)O)c2c1`, for which the activation under setting [1] is 0.7% (inactive).

In the case of `Cc1cccc(NC(=O)C2CCCN2S(=O)(=O)c2ccc(F)cc2)c1C` (stereo not given), under setting [1], the activation is -1.1% (inactive).

Regarding `Cc1nc(Nc2ccc3c(c2)OCCO3)c2nnn(Cc3ccccc3Cl)c2n1`, the activation under setting [1] is -1.2% (inactive).

As for `COc1ccccc1N=C1SC(C)CN1C(=O)C1CCC1` (stereo not given), the activation under setting [1] is 0.5% (inactive).

Turning to `O=S(=O)(NCc1ccccn1)c1ccc(F)cc1`, the activation under setting [1] is -1.2% (inactive).

On to `COCCNc1nc(-n2nc(C)cc2C)nc2sc3c(c12)CCCC3`, for which the activation is 18.4% (active) (S1P3 NFAT-BLA reporter cells, agonism, FRET ratio; at 4.5 µM; stronger effect = higher value; relative to 1 µM S1P, basal subtracted) and 25.3% (S1P3 NFAT-BLA reporter cells, agonism, FRET ratio; measured here: confirmation screen, triplicate average; at 4.5 µM; stronger effect = higher value; relative to 1 µM S1P, basal subtracted).

Turning to `Cc1cc(C)n(-c2nc(SCC(=O)N3CCCC3)c3c4c(sc3n2)CCCC4)n1`, the activation under setting [1] was 0% (inactive).

Consider `COCCn1c(C)cc(C(=O)CSc2ncnc3sc4c(c23)CCC4)c1C`, for which, under setting [1], the activation was -1% (inactive).

In the case of `CC1=CC(C)(C)N(C(=O)CSc2nccn2C)c2cc(C)ccc21`, under setting [1], the activation was 0.7% (inactive).

With `O=C(CCSCCc1ccccn1)Nc1nccs1`, the activation under setting [1] is -0.7% (inactive).

For `COc1ccc(-c2nnc(SCC(=O)NC3CCCCC3)o2)cc1OC`, under setting [1], the activation is -0.8% (inactive).

Consider `CCOC(=O)Cn1c(=O)oc2cc(S(=O)(=O)N(C)Cc3ccco3)ccc21`, for which the activation under setting [1] is 0.3% (inactive).

Regarding `O=C(CN1C(=O)C2C3C=CC(C3)C2C1=O)NCCc1ccccc1Cl` (stereo not given), the activation under setting [1] was 0.1% (inactive).

As for `CCOC(=O)C(C)Oc1cccc2c(=O)n(CC(=O)N3CCc4ccccc43)ccc12` (stereo not given), the activation under setting [1] was -1.6% (inactive).

Turning to `Cc1cc(Nc2cccc(C)c2C)n2ncnc2n1`, the activation under setting [1] was -1.3% (inactive).

Regarding `COCCOC(=O)C1=C(C)NC(=O)NC1c1ccc(Cl)cc1` (stereo not given), the activation under setting [1] is -2.2% (inactive).

Take `O=C(Cn1cnc2c(nnn2-c2ccccc2)c1=O)N1CCC(Cc2ccccc2)CC1`: the activation under setting [1] was -1.2% (inactive).

Take `COC(=O)c1ccc(OC(=O)c2nn(C)cc2Cl)c(OC)c1`: under setting [1], the activation is -1% (inactive).

For `COc1ccc(-c2nnc(SC(=O)N3c4ccccc4Sc4ccccc43)o2)cc1`, the activation under setting [1] is -1.5% (inactive).

For the molecule `CC1(C)CCCC2=C1CC1C(=O)N(c3ccccc3)C(=O)C1C2` (stereo not given), the activation under setting [1] was -0.8% (inactive).

Consider `C=CCNC(=O)CCCOc1cccc(C)c1`, for which, under setting [1], the activation was 0.2% (inactive).

For `O=C(CCOc1ccccc1)NCc1ccccc1`, under setting [1], the activation is 0.1% (inactive).

With `O=C(CCC(=O)OCC(F)(F)C(F)F)NCc1ccccc1`, under setting [1], the activation was -0.2% (inactive).

`COc1c(Br)cc2c(C)c(C(=O)N3CCOCC3)oc2c1Br`: the activation under setting [1] was 1.5% (inactive).

As to `CCCN(CCC)C(=O)C1c2ccccc2Oc2ccccc21`, the activation under setting [1] was -1.3% (inactive).

Regarding `COc1ccccc1CNC(=O)CCCNS(=O)(=O)c1cccc2nsnc12`, under setting [1], the activation is 1.2% (inactive).

As for `COCCNC(=O)Cn1cc2c(n1)CCCCC2`, under setting [1], the activation is -0.2% (inactive).
